Data set [1] in a line: acute radiotoxicity after 8 weeks. Format: in vivo, male NOD/SCID mice. Particulars: 8 weeks post-treatment, 111 MBq. The gist of the method:
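Tumour-bearing male NOD/SCID mice (PSMA(+) PC3 PIP flank, ~60–85 mm3, 14–18 days post-inoculation) got one 111 MBq tail-vein dose of 177Lu radioligand or saline. At 8 weeks, n = 3 per group underwent complete blood analysis (haemoglobin, white cells, neutrophils, platelets) and necropsy with H&E anatomic pathology at a phenotyping core.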

Data set [2] concerns PSMA(+) PC3 PIP flank tumor model. Nature of the data set: PSMA-targeted radionuclide therapy in flank tumor model. Format: in vivo, male NOD/SCID mice. Particulars: single 111 MBq i.v.
Data set [3] concerns PSMA(+) PC3 PIP tumor. Description: tissue biodistribution, PSMA. Format: in vivo, mouse. The note with it: 24 h.
The subject of data set [4] is PSMA(+) PC3 PIP cells. Nature of the data set: cell uptake and internalization. Format: cell-based, human. Particulars: initially; per 1 million cells. The gist of the method: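 HPLC-purified 177Lu radioligands were incubated with PSMA(+) PC3 PIP cells for 1 h up to 24 h. Total cell-surface uptake and internalized fraction were expressed as percentage incubated dose per 1 million cells, mean ± SD, n = 3. Specificity was checked by blocking with excess (~10 μM) of a known PSMA inhibitor.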

Data set [5] has as its system PSMA(+) PC3 PIP cells. Description: clonogenic survival assay. Format: cell-based, human. The note with it: 48 h of incubation, colony formation. The gist of the method: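 PSMA(+) PC3 PIP and PSMA(−) PC3 flu cells were exposed to HPLC-purified 177Lu radioligands for 48 h at 37 °C, then scored for colony formation (mean ± SD, n = 3). D0 was the activity concentration (kBq/mL) giving 37% survival.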

As to `O=C([O-])CN1CCN(CC(=O)[O-])CCN(CC(=O)NCC2CCC(C(=O)N[C@@H](Cc3ccc4ccccc4c3)C(=O)NCCCC[C@H](NC(=O)N[C@@H](CCC(=O)O)C(=O)O)C(=O)O)CC2)CCN(CC(=O)[O-])CC1.[177Lu+3]` (some centres unmarked) [177Lu-PSMA-617], in data set [1], the parotid glands pathology entry is on record as “mild changes”; the platelets entry is reported as “significantly lower platelets than those in the other treatment groups”; the testes pathology result was “most severe degenerative changes and loss of seminiferous epithelium”. Also, in data set [2], the median survival was 130 days and the “mice reaching a relative tumor volume > 4 times the initial volume” value was “only one mouse”. The molecule further yielded a kidney uptake in data set [3] of less than 0.5 ID/g. The “cell uptake within PSMA(+) PC3 PIP cells” value in data set [4] is reported as ~ 40 % of the incubated dose. The “D0 (37% survival)” value in data set [5] was 24–32 kBq/mL.
